# Test results taken from ChEMBL document CHEMBL1129264, “Mercaptoacyl dipeptides as orally active dual inhibitors of angiotensin-converting enzyme and neutral endopeptidase” (1996).
# Tests used:
# [1] = molecular target: T1, Angiotensin-converting enzyme (Rattus norvegicus) (UniProt P47820); assay: Compound was tested for plasma inhibition of Angiotensin I converting enzyme activity in the conscious rat. Expressed as Inhibition of AI pressor response at 4 hr at a dose of 14.4 mg/kg po; assay type: organism-based; parameters: dose 14.4 mg/kg
# T1 sequence (whole entry): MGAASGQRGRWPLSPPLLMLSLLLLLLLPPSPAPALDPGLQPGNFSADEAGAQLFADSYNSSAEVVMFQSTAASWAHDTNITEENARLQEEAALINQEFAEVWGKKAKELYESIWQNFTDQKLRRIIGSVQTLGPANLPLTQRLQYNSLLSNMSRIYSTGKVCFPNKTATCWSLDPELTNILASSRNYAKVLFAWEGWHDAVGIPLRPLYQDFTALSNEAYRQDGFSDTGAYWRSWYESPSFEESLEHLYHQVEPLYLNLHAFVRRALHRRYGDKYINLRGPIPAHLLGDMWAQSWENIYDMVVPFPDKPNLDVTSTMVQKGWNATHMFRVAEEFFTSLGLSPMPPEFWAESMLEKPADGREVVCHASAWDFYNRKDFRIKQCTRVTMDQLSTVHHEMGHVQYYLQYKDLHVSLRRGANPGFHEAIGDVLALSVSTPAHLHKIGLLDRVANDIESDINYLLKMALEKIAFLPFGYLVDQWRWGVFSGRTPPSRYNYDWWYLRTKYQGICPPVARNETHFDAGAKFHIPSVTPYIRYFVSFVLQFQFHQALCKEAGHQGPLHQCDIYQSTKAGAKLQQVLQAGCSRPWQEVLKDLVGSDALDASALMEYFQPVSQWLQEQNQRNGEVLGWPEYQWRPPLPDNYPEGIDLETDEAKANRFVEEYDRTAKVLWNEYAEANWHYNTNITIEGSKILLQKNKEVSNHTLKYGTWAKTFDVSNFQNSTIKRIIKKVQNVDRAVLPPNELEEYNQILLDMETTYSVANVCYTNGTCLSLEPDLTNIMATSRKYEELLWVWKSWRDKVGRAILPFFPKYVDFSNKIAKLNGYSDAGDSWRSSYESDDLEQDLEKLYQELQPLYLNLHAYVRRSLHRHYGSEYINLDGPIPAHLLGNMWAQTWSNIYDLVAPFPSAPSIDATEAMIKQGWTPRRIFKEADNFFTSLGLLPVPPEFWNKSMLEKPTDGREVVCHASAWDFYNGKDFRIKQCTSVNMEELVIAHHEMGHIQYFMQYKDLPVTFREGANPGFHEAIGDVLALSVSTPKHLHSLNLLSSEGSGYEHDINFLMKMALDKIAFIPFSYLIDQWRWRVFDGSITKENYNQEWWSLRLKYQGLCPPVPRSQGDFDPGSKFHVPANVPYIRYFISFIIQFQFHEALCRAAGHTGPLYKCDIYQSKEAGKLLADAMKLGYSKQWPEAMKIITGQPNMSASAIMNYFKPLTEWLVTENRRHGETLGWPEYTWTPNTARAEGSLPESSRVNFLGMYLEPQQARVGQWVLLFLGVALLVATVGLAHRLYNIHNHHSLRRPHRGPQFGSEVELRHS
# Summary of the method: (§1)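 Male conscious normotensive Sprague-Dawley rats (275-390 g), prepared under methohexital sodium (75 mg/kg ip) with femoral arterial and venous catheters. The next day, pressor responses to three angiotensin-I challenges (300 ng/kg iv) were recorded. Compound was then given orally and angiotensin-I challenges were repeated at set times. Percent inhibition is relative to the mean of the three baseline responses.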
# [2] = molecular target: T1, Angiotensin-converting enzyme (Rattus norvegicus); assay: Compound was tested for plasma inhibition of Angiotensin I converting enzyme activity in the conscious rat. Expressed as Inhibition of AI pressor response at 1 hr at a dose of 14.4 mg/kg po; assay type: organism-based; parameters: dose 14.4 mg/kg
# Summary of the method: (§2)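 Male conscious normotensive Sprague-Dawley rats (275-390 g), given femoral arterial and venous catheters under methohexital sodium (75 mg/kg ip) anesthesia. Next day, pressor responses to three angiotensin-I challenges (300 ng/kg iv) recorded by direct arterial pressure. Compound then dosed orally, and AI challenge repeated at set times. Each post-dose response compared with the mean of the three baseline responses, giving % inhibition.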
# [3] = molecular target: T1, Angiotensin-converting enzyme (Rattus norvegicus); assay: Compound was tested for plasma inhibition of Angiotensin I converting enzyme activity in the conscious rat. Expressed as Inhibition of AI pressor response at 6 hr at a dose of 14.4 mg/kg po; assay type: organism-based; parameters: dose 14.4 mg/kg; summary of the method: as §1
# [4] = molecular target: T1, Angiotensin-converting enzyme (Rattus norvegicus); assay: Compound was tested for plasma inhibition of Angiotensin I converting enzyme activity in the conscious rat. Expressed as Inhibition of AI pressor response at 2 hr at a dose of 14.4 mg/kg po; assay type: organism-based; parameters: dose 14.4 mg/kg; summary of the method: as §2
# [5] = test system: Rattus norvegicus; assay: Plasma ANF Concentration in the Conscious Rat at a dose of 11.7(po)mg/kg at 1 h; assay type: functional
# Summary of the method: (§3)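 Male Sprague-Dawley rats (275-390 g) received femoral artery and vein catheters under ketamine (150 mg/kg)/acepromazine and recovered for 24 h, tethered, before study conscious. ratANF(99-126) was infused at 450 ng/kg/min iv for 5 h. Baseline blood was drawn at 60 min into the infusion, then compound was given po.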
# [6] = molecular target: T1, Angiotensin-converting enzyme (Rattus norvegicus); assay: Compound was tested for plasma inhibition of Angiotensin I converting enzyme activity in the conscious rat. Expressed as Inhibition of AI pressor response at 4 hr at a dose of 11.7 mg/kg po; assay type: organism-based; parameters: dose 11.7 mg/kg; summary of the method: as §2
# [7] = molecular target: T1, Angiotensin-converting enzyme (Rattus norvegicus); assay: Compound was tested for plasma inhibition of Angiotensin I converting enzyme activity in the conscious rat. Expressed as Inhibition of AI pressor response at 6 hr at a dose of 11.7 mg/kg po; assay type: organism-based; parameters: dose 11.7 mg/kg; summary of the method: as §1
# [8] = test system: Rattus norvegicus; assay: Plasma ANF Concentration in the Conscious Rat at a dose of 11.7(po)mg/kg at 2 h; assay type: functional; summary of the method: as §3
# [9] = molecular target: T1, Angiotensin-converting enzyme (Rattus norvegicus); assay: Compound was tested for plasma inhibition of Angiotensin I converting enzyme activity in the conscious rat. Expressed as Inhibition of AI pressor response at 2 hr at a dose of 11.7 mg/kg po; assay type: organism-based; parameters: dose 11.7 mg/kg; summary of the method: as §2
# [10] = test system: Rattus norvegicus; assay: Plasma ANF Concentration in the Conscious Rat at a dose of 11.7(po)mg/kg at 0.5 h; assay type: functional; summary of the method: as §3
# [11] = molecular target: T1, Angiotensin-converting enzyme (Rattus norvegicus); assay: Compound was tested for plasma inhibition of Angiotensin I converting enzyme activity in the conscious rat. Expressed as Inhibition of AI pressor response at 1 hr at a dose of 11.7 mg/kg po; assay type: organism-based; parameters: dose 11.7 mg/kg; summary of the method: as §2
# [12] = test system: Rattus norvegicus; assay: Plasma ANF Concentration in the Conscious Rat at a dose of 11.7(po)mg/kg at 4 h; assay type: functional; summary of the method: as §3
# [13] = molecular target: T1, Angiotensin-converting enzyme (Rattus norvegicus); assay: Compound was tested for plasma inhibition of Angiotensin I converting enzyme activity in the conscious rat. Expressed as Inhibition of AI pressor response at 4 hr at a dose of 14.3 mg/kg po; assay type: organism-based; parameters: dose 14.3 mg/kg; summary of the method: as §1
# [14] = test system: Rattus norvegicus; assay: Plasma ANF Concentration in the Conscious Rat at a dose of 14.3(po)mg/kg at 0.5 h; assay type: functional
# Summary of the method: (§4)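 Male Sprague-Dawley rats (275-390 g), catheterized in femoral artery and vein under ketamine (150 mg/kg)/acepromazine, tethered and recovered 24 h, studied conscious. Continuous iv rat ANF(99-126) infusion at 450 ng/kg/min for 5 h; baseline blood at 60 min, then oral dosing, sampling at 30-240 min.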
# [15] = test system: Rattus norvegicus; assay: Plasma ANF Concentration in the Conscious Rat at a dose of 14.3(po)mg/kg at 2 h; assay type: functional; summary of the method: as §4
# [16] = molecular target: T1, Angiotensin-converting enzyme (Rattus norvegicus); assay: Compound was tested for plasma inhibition of Angiotensin I converting enzyme activity in the conscious rat. Expressed as Inhibition of AI pressor response at 1 hr at a dose of 14.3 mg/kg po; assay type: organism-based; parameters: dose 14.3 mg/kg; summary of the method: as §2
# [17] = molecular target: T1, Angiotensin-converting enzyme (Rattus norvegicus); assay: Compound was tested for plasma inhibition of Angiotensin I converting enzyme activity in the conscious rat. Expressed as Inhibition of AI pressor response at 6 hr at a dose of 14.3 mg/kg po; assay type: organism-based; parameters: dose 14.3 mg/kg; summary of the method: as §1
# [18] = molecular target: T1, Angiotensin-converting enzyme (Rattus norvegicus); assay: Compound was tested for plasma inhibition of Angiotensin I converting enzyme activity in the conscious rat. Expressed as Inhibition of AI pressor response at 2 hr at a dose of 14.3 mg/kg po; assay type: organism-based; parameters: dose 14.3 mg/kg; summary of the method: as §2
# [19] = test system: Rattus norvegicus; assay: Plasma ANF Concentration in the Conscious Rat at a dose of 14.3(po)mg/kg at 4 h; assay type: functional; summary of the method: as §4
# [20] = test system: Rattus norvegicus; assay: Plasma ANF Concentration in the Conscious Rat at a dose of 14.3(po)mg/kg at 1 h; assay type: functional; summary of the method: as §4
# [21] = molecular target: T1, Angiotensin-converting enzyme (Rattus norvegicus); assay: Compound was tested for plasma inhibition of Angiotensin I converting enzyme activity in the conscious rat. Expressed as Inhibition of AI pressor response at 4 hr at a dose of 14.5 mg/kg po; assay type: organism-based; parameters: dose 14.5 mg/kg; summary of the method: as §1
# [22] = molecular target: T1, Angiotensin-converting enzyme (Rattus norvegicus); assay: Compound was tested for plasma inhibition of Angiotensin I converting enzyme activity in the conscious rat. Expressed as Inhibition of AI pressor response at 6 hr at a dose of 14.5 mg/kg po; assay type: organism-based; parameters: dose 14.5 mg/kg; summary of the method: as §1
# [23] = molecular target: T1, Angiotensin-converting enzyme (Rattus norvegicus); assay: Compound was tested for plasma inhibition of Angiotensin I converting enzyme activity in the conscious rat. Expressed as Inhibition of AI pressor response at 2 hr at a dose of 14.5 mg/kg po; assay type: organism-based; parameters: dose 14.5 mg/kg; summary of the method: as §2
# [24] = molecular target: T1, Angiotensin-converting enzyme (Rattus norvegicus); assay: Compound was tested for plasma inhibition of Angiotensin I converting enzyme activity in the conscious rat. Expressed as Inhibition of AI pressor response at 1 hr at a dose of 14.5 mg/kg po; assay type: organism-based; parameters: dose 14.5 mg/kg; summary of the method: as §2
inhibition [1] [%],inhibition [2] [%],inhibition [3] [%],inhibition [4] [%],inhibition [13] [%],inhibition [16] [%],inhibition [17] [%],inhibition [18] [%],Compound,Control [14] [%],Control [15] [%],Control [19] [%],Control [20] [%],other results
36,29,26,37,–,–,–,–,CCOC(=O)[C@H](Cc1ccc(OC(=O)c2cccs2)cc1)NC(=O)C1(NC(=O)[C@H](SC(C)=O)C(C)C)CCCC1,–,–,–,–,–
–,–,–,–,–,–,–,–,CCOC(=O)[C@H](Cc1ccc(OC)cc1)NC(=O)C1(NC(=O)[C@H](SC(C)=O)C(C)C)CCCC1,–,–,–,–,Control [5]: 346%; inhibition [6]: 79%; inhibition [7]: 77%; Control [8]: 250%; inhibition [9]: 81%; Control [10]: 275%; inhibition [11]: 73%; Control [12]: 251%
50,65,26,55,–,–,–,–,CCCCOC(=O)[C@H](Cc1ccc(O)cc1)NC(=O)C1(NC(=O)[C@H](SC(=O)CN2CCCCC2)C(C)C)CCCC1,–,–,–,–,–
–,–,–,–,70,79,55,75,CCOC(=O)[C@H](Cc1ccc(OC(=O)c2ccncc2)cc1)NC(=O)C1(NC(=O)[C@H](SC(C)=O)C(C)C)CCCC1,165,183,159,193,–
–,–,–,–,67,78,60,75,CCOC(=O)[C@H](Cc1ccc(OC(=O)c2cccnc2)cc1)NC(=O)C1(NC(=O)[C@H](SC(C)=O)C(C)C)CCCC1,246,246,277,234,–
–,–,–,–,–,–,–,–,CCCCOC(=O)[C@H](Cc1ccc(O)cc1)NC(=O)C1(NC(=O)[C@H](SC(=O)CN2CCOCC2)C(C)C)CCCC1,–,–,–,–,inhibition [21]: 34%; inhibition [22]: 12%; inhibition [23]: 53%; inhibition [24]: 57%
